ABHD4 inh: inhibits mouse alpha/beta hydrolase domain 4; inhibition, % at 8.92 µM; 370,000 tested, 0.54% active; purified mABHD4, FP-Rh probe fluorescence polarization; Q8VD66; AID 720543;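 active = inhibition exceeding the mean over every tested compound plus 3 SD, cut at about 30% in these data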;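 also: 0% = plate median of compound wells and 100% = S159A mutant with DMSO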
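assay system = mABHD4 protein | compound dosing = single nominal dose of 8.92 µM, 0.89% DMSO final | read-out basis = percent inhibition of probe binding, normalized to plate controls | schedule = Enzyme–compound pre-incubation 45 min, then probe 60 min, both 25 °C | detection = fluorescence polarization, excitation 525 nm, emission 598 nm, BODIPY TMR filters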
HTRA1 inh: HTRA1 (human) protease inhibition | recombinant HTRA1, FP-rhodamine activity-based probe, fluorescence polarization | Q92743 | AID 504803 | 340,000 tested, 0.5% active | inhibition, % at 5.96 µM; in the data active = inhibition above about 36%;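 also: 0% = enzyme with DMSO and 100% = wells lacking enzyme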
Target sequence (Q92743 whole entry, looked up): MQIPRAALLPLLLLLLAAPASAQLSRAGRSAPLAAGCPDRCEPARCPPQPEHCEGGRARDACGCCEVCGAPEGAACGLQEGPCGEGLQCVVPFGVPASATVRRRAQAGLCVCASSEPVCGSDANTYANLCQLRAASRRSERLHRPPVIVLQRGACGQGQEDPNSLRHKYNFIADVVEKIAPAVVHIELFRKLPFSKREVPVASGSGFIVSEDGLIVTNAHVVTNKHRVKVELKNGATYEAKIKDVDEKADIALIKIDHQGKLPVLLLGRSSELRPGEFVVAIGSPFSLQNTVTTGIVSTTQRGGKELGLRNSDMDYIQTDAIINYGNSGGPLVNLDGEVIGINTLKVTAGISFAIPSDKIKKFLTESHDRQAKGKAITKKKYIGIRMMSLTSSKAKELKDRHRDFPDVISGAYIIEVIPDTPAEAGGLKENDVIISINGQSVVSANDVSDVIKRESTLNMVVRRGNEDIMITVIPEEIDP
TCR CD3 inh: inhibitors of human TCR-CD3 interaction; TAMRA-labeled TCR probe fluorescence, biochemical; inhibition, % at 9.4 µM; 360,000 tested, 0.37% active; in the data active = inhibition above about 19%;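 also: recombinant mutant TCR 2C K166C tagged with TAMRA read by polarization; 0% = receptor in buffer alone and 100% = receptor with positive control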
SIAE primary: human SIAE inhibition, primary screen | Q9HAT2 | SIAE FP-Rh probe binding, fluorescence polarization | inhibition, % at 9.66 µM | 370,000 tested, 0.69% active | AID 1053197;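 active = inhibition above a cutoff: mean of compounds within the control limits plus 3 SD of those, cut at about 17% in these data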;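 also: 0% = plate median of compound wells and 100% = probe without SIAE protein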
PRMT1 inh: inhibitors of human PRMT1; AID 652257; inhibition, % at 2.79 µM; 370,000 tested, 1.3% active; recombinant PRMT1, activity-based probe fluorescence polarization;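 active = inhibition above about 21% made by adding two undisclosed values, limit read from the data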
PRMT1 confirm: confirmation of human PRMT1 inhibitors | inhibition, % at 2.79 µM | shares compounds with PRMT1 inh | 3,300 tested, 42% active | recombinant His-PRMT1, activity-based probe fluorescence polarization;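 active = mean inhibition across replicates above the hit cutoff derived for the earlier primary screen, cut at about 22% in these data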
* marks the source's active call; other numbers are inactive results; . = not tested or not shown. Only some compounds are listed: those with a hit (about 2.5% of all), similar ones and a draw of the others.

SMILES	ABHD4 inh	HTRA1 inh	TCR CD3 inh	SIAE primary	PRMT1 inh	PRMT1 confirm
COC(=O)c1cc(C(=O)Nc2nnc(CC(C)C)s2)cc([N+](=O)[O-])c1	5	3	3	2	-3	.
O=C(CNC(=O)c1cccs1)OCC(=O)c1ccc([N+](=O)[O-])cc1	5	5	-4	-2	60*	51*
C[C@@H]1ON(C)[C@H]2C[C@H]3c4cc(-c5cc6ccccc6o5)ccc4CCN3C[C@@H]12	-4	.	-2	-7	-3	.
CCCCS(=O)(=O)N1CCCc2nc(C)c(C)cc21	7	.	1	2	9	.
CCC(NS(=O)(=O)c1ccc(C)cc1)C(=O)N1CCN(c2ccccn2)CC1 (stereo unspecified)	1	-1	12	0	-5	.
CCOC(=O)N(C)OC(=O)Nc1ccc(Cl)c(Cl)c1	-6	-18	-5	-7	35*	36*
COCC(C)n1c(C)cc(C(=O)CSc2ccc(NC(C)=O)cc2)c1C (stereo unspecified)	1	11	5	3	39*	20
CC12CCC3c4ccc(OCCCO)c([N+](=O)[O-])c4CCC3C1CCC2=O (stereo unspecified)	4	.	-9	-1	3	.
Cc1ccc(N2C(=O)CC(Sc3ccccc3C(=O)O)C2=O)c([N+](=O)[O-])c1 (stereo unspecified)	9	-1	3	5	63*	65*
Cc1ccc(/C=c2\sc3n(c2=O)CN(c2cccc(Br)c2)CN=3)o1	19	-7	3	2	34*	4
Cc1ccc(-n2c(CCC(=O)O)ccc2-c2cccs2)cc1C	0	-2	-4	2	32*	4
CC(NC(=O)C1CCCN1S(=O)(=O)c1ccccc1)c1ccccc1 (stereo unspecified)	-3	3	6	5	-4	.
COc1ccc(S(=O)(=O)N2CCOCC2)cc1NC(=O)CSc1nnc(C2CC2)n1C1CC1	8	1	3	-6	40*	0
COc1ccc(S(=O)(=O)N(C(C)=O)c2ccc3oc(=O)sc3c2)cc1	-4	22	9	-13	94*	64*
C[C@@H](CSc1ccc(Br)cc1)CN1CC[C@H](O)CCC1=O	3	0	4	2	0	.
CCOc1ccc(NC(=O)CN(C)C(=O)c2ccc(OCC(=O)N3CCOCC3)c(OC)c2)cc1OCC	-4	-2	-7	-6	12	.
CC(=O)Nc1ccc(SC[C@H](C)CN2CC[C@H](O)CCC2=O)cc1	3	-6	2	1	26*	38*
CCCCNC(=O)CCC(=O)Nc1ccc2nc(N3CCCCC3)cc(C)c2c1	0	2	2	-2	-1	.
O=[N+]([O-])c1ccc(CS(=O)c2ccccc2)cc1 (stereo unspecified)	-6	-2	-1	1	-3	.
C[C@@H]1CN([C@@H](C)CO)C(=O)CCCn2cc(nn2)CO[C@H]1CN(C)C(=O)c1ccc(N2CCN(C)CC2)cc1	3	.	-6	2	-1	.
Cc1ccc(N2C(=O)CC(Sc3ncccc3C(=O)O)C2=O)cc1 (stereo unspecified)	0	2	4	12	1	.
Nc1ccc(-n2cc(-c3ccccc3)[nH]c2=S)cc1	1	17	6	-2	45*	20
CS(=O)(=O)N1CCSC1c1ccc(Br)cc1 (stereo unspecified)	-5	4	2	-3	0	.
C/C(N)=C(/C#N)C(=O)CSc1nc2ccc(C)cc2[nH]1	6	1	4	3	26*	4
COc1ccc2nc(N3C(=O)C(O)=C(C(=O)c4ccco4)C3c3ccc(C)o3)sc2c1 (stereo unspecified)	23	2	-8	-3	34*	14
SMILES	ABHD4 inh	HTRA1 inh	TCR CD3 inh	SIAE primary	PRMT1 inh	PRMT1 confirm
CCN=C(NCC)SC1CC(=O)N(CCc2ccccc2)C1=O (stereo unspecified)	-4	.	6	-13	35*	-1
O=S(=O)(Nc1ccccc1F)c1cccc(NC(=S)NCCN2CCOCC2)c1	5	3	1	2	73*	61*
S=c1[nH]nc(-c2cc(-c3ccccc3)n[nH]2)n1/N=C/c1ccc(Br)s1	-3	-10	-1	-20	28*	13
C=C1C(=O)[C@@]23[C@H](O)C[C@@H]4C(C)(C)CC[C@H](O)[C@@]4(C)[C@@H]2CC[C@@H]1[C@H]3O	-11	1	-10	-2	7	.
CCOc1cccc(=O)c2c(C)n(CC(=O)c3ccccc3)c(C)c12	11	21	3	8	5	.
COc1ccc(-n2c(COc3ccc(Cl)cc3Cl)n[nH]c2=S)cc1	0	0	-6	2	27*	9
Cc1cc(NC(=O)CN2CCN(c3ccc(O)cc3)CC2)no1	11	-5	0	2	42*	4
Cc1ccc(SCCN2CCC(C(C)(C)C)CCC2=O)cc1 (stereo unspecified)	8	-20	3	-2	2	.

Assay outcomes (PubChem)
